Legend:
[1] = target: T1, Adenosine receptor A3 (Homo sapiens, UniProt P0DMS8); assay: biochemical; assay type: cell-based, CHO
T1 sequence (P0DMS8 whole entry): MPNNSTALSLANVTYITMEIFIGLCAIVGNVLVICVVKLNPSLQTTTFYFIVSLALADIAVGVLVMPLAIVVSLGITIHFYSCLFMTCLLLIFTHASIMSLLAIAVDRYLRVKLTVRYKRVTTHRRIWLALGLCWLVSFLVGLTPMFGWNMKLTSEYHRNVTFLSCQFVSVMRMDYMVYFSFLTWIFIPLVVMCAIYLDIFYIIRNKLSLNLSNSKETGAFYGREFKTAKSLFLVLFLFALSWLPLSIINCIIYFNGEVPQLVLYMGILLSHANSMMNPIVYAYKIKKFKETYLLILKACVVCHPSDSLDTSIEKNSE

[2] = target: T2, Adenosine receptor A1 (Homo sapiens) (UniProt P30542); assay: (§1) Percent inhibition of [3H]DPCPX binding to human adenosine A1 receptor expressed in CHO cells at 10 uM; assay type: cell-based
T2 sequence (whole entry): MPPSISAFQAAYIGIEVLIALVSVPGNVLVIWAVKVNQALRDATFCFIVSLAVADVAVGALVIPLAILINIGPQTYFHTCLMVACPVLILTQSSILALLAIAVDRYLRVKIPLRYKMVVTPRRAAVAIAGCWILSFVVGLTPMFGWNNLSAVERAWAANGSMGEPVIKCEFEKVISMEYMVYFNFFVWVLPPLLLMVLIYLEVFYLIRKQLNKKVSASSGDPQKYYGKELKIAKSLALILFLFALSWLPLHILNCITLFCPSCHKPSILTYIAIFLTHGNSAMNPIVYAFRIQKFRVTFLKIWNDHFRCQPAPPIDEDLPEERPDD
How it was run: (§2)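 Test ligand at a single 10 μM was run against 0.5 nM [3H]DPCPX on membranes (20 μg protein) from CHO cells stably expressing human A1 receptor, in 50 mM Tris-HCl, pH 7.4, for 60 min at 25°C. Nonspecific binding was defined with 10 μM NECA. Filtration was on GF/B, with scintillation counting. Results are percent displacement of radioligand.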

[3] = target: T3, Adenosine receptor A2a (Homo sapiens, UniProt P29274); assay: Percent inhibition of [3H]-ZM241385 binding to human adenosine A2A receptor expressed in CHO cells at 10 uM
T3 sequence (P29274 whole entry): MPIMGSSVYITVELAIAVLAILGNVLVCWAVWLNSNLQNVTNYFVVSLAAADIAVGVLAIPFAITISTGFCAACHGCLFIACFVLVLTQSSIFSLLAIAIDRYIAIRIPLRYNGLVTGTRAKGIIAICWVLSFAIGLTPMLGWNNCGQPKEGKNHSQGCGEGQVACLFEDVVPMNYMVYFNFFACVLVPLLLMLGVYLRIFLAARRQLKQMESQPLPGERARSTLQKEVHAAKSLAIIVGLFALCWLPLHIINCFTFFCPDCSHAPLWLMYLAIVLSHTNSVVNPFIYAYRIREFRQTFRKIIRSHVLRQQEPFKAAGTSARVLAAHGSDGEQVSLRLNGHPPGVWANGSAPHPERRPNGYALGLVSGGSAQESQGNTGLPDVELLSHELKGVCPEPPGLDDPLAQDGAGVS

[4] = target: T3, Adenosine receptor A2a; assay type: cell-based, CHO
[5] = target: T4, Adenosine receptor A1 (Homo sapiens, UniProt P30542); assay type: cell-based, CHO
T4 sequence (P30542 whole entry): T2 sequence (whole entry)

[6] = target: T4, Adenosine receptor A1; assay: as §1; assay type: cell-based
How it was run: as §2

[7] = target: T3, Adenosine receptor A2a; assay: Percent inhibition of […] binding to human adenosine A2A receptor expressed in CHO cells at 10 uM; assay type: cell-based
[8] = target: T4, Adenosine receptor A1; assay: Percent inhibition of [3H]-DPCPX binding to human adenosine A1 receptor expressed in CHO cells at 10 uM; assay type: cell-based
How it was run: as §2

[9] = target: T4, Adenosine receptor A1; assay: Binding affinity for human adenosine A1 receptor
How it was run: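 Membranes from CHO cells stably expressing human A1 receptor (20 μg protein) were incubated with 0.5 nM [3H]DPCPX in 50 mM Tris-HCl, pH 7.4, for 60 min at 25°C. Nonspecific binding was defined with 10 μM NECA. Bound label was collected by GF/B filtration and counted by scintillation.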

Compound	Ki [1] [nM]	inhibition [2] [%]	inhibition [3] [%]	also measured
c1nc2nc(Nc3ccc(N4CCOCC4)cc3)[nH]c(NC3CCC3)c-2n1	1810	29	18	–
c1nc2nc(Nc3ccc(N4CCOCC4)cc3)nc(NC3CC4CCC3C4)c2[nH]1 (configuration not stated)	122	–	–	–
c1nc2nc(Nc3ccc(N4CCOCC4)cc3)[nH]c(NC3CCCCCC3)c-2n1	420	6	38	–
Cn1cnc2c(NC3CCCCCC3)nc(Nc3ccccc3)nc21	960	–	–	Ki [4]: 2950 nM; Ki [5]: 1940 nM
c1ccc2cc(Nc3nc(NC4CCCCC4)c4[nH]cnc4n3)ccc2c1	2420	–	–	–
c1ccc(-c2ccc(Nc3nc4ncnc-4c(NC4CCCCC4)[nH]3)cc2)cc1	5400	14	22	–
c1ccc(Oc2nc(NC3CC4CCC3C4)c3nc[nH]c3n2)cc1 (configuration not stated)	74	–	25	Ki [5]: 1470 nM
c1ccc(Nc2nc3ncnc-3c(NC3CCCCC3)[nH]2)cc1	51	–	–	Ki [6]: 2730 nM; Ki [4]: 1700 nM
c1nc2c(NC3CCCCC3)nc(Nc3ccc(N4CCCCC4)cc3)nc2[nH]1	1570	16	–	inhibition [7]: 50%
c1ccc(Nc2nc3ncnc-3c(NC3CCCCCCC3)[nH]2)cc1	340	–	–	Ki [8]: 4470 nM
c1nc2nc(Nc3ccc(N4CCOCC4)cc3)nc(NC3CCCCC3)c2[nH]1 [REVERSINE]	660	–	–	Ki [4]: > 10000 nM; Ki [5]: > 10000 nM
c1ccc(Sc2nc3ncnc-3c(NC3CCCCC3)[nH]2)cc1	134	–	–	–
CCNc1nc(NC2CCCCC2)c2[nH]cnc2n1	1120	51	42	–
CC(C)N(C)c1nc2c(NC3CC4CC3CC4O)ncnc2n1C (configuration not stated)	–	–	–	Ki [9]: 1.7 nM
c1ccc(Nc2nc(NC3CCCCCC3)c3[nH]cnc3n2)cc1	42	–	–	Ki [4]: 4120 nM; Ki [5]: 1720 nM
c1nc2nc(Nc3ccc(N4CCOCC4)cc3)nc(NC3CC3)c2[nH]1	1870	22	25	–
c1ccc2cc(Nc3nc4ncnc-4c(NC4CCCCC4)[nH]3)ccc2c1	–	39	52	–
c1ccc(CCNc2nc(NC3CCCCC3)c3[nH]cnc3n2)cc1	1460	–	–	Ki [6]: 3170 nM; inhibition [7]: 46%
CCNc1[nH]c(Nc2ccc(N3CCOCC3)cc2)nc2ncnc1-2	1530	23	16	–
c1nc2nc(Nc3ccc(N4CCOCC4)cc3)[nH]c(NC3CCCC3)c-2n1	1390	22	20	–
CN(C)c1ccc(Nc2nc(NC3CCCCC3)c3[nH]cnc3n2)cc1	70	–	–	Ki [4]: 6100 nM; Ki [5]: 3900 nM
c1ccc(CNc2nc(NC3CCCCC3)c3[nH]cnc3n2)cc1	920	42	34	–
c1nc2nc(Nc3ccc(N4CCOCC4)cc3)[nH]c(NC3CCCCCCC3)c-2n1	2770	0	17	–
Cn1cnc2c(NC3CCCCC3)nc(Nc3ccccc3)nc21	70	–	–	Ki [4]: 1200 nM; Ki [5]: 1880 nM

— ChEMBL document CHEMBL1140335, “"Reversine" and its 2-substituted adenine derivatives as potent and selective A3 adenosine receptor antagonists” (J Med Chem, 2005)
